# Assay results published in ChEMBL document CHEMBL1125301, “1-(2-Aminoethyl)-3-methyl-8,9-dihydropyrano[3,2-e]indole: a rotationally restricted phenolic analog of the neurotransmitter serotonin and agonist selective for serotonin (5-HT2-type) receptors” (J Med Chem, 1992).
# Assays:
# [1] = target: T1, Serotonin 2 (5-HT2) receptor (Rattus norvegicus, UniProt P30994+P08909+P14842); assay: Compound was evaluated for binding affinity towards 5-hydroxytryptamine 2 receptor in rat anterior cortex using [125I]DOI as radioligand
# Outline: (§1)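 Competition binding against the named radioligand on the native tissue membranes shown, radioligand at roughly its K_D for the binding system; procedures otherwise follow earlier published methods.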
# [2] = target: T1, Serotonin 2 (5-HT2) receptor; assay: Compound was evaluated for binding affinity towards 5-hydroxytryptamine 2 receptor in rat anterior cortex using [3H]ketanserin as radioligand; outline: as §1
# [3] = target: T2, 5-hydroxytryptamine receptor 1A (Rattus norvegicus, UniProt P19327); assay: Compound was evaluated for binding affinity towards 5-hydroxytryptamine 1A receptor in rat cortex using [3H]-8-OH-DPAT as radioligand; outline: as §1
# T2 sequence (P19327 whole entry): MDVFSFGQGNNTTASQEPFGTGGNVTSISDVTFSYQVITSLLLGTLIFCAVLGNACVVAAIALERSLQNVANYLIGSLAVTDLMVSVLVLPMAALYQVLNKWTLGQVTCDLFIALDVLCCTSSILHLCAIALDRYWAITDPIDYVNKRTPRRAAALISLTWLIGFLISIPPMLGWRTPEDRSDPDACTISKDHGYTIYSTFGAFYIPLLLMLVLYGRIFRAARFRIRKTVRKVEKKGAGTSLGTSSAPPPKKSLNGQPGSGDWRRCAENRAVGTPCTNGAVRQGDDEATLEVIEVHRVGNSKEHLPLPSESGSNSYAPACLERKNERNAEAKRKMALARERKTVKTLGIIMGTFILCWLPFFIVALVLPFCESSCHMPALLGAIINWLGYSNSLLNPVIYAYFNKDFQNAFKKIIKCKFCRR
Compound,IC50 [1] [nM],IC50 [2] [nM],IC50 [3] [nM]
Cn1cc(CCN)c2c3c(ccc21)OCCC3,14,800,–
NCCc1c[nH]c2ccc3c(c12)CCCO3,14,2200,610
COc1ccc2[nH]cc(CCN(C)C)c2c1 [MEBUFOTENIN],–,–,11
CN(C)CCc1cn(C)c2ccc3c(c12)CCCO3,81,1000,5400
CN(C)CCc1c[nH]c2cc3c(cc12)OCCC3,920,5900,1200
